# Data published in ChEMBL document CHEMBL4312029, “Structure-activity relationship studies and in vitro and in vivo anticancer activity of novel 3-aroyl-1,4-diarylpyrroles against solid tumors and hematological malignancies” (Eur J Med Chem, 2020).
# The source made the active and inactive calls. No cut-off for these calls is given here.
# Experiments:
# Tubulin = test: Inhibition of tubulin polymerization (unknown origin) incubated for 15 mins followed by GTP addition and measured for 20 mins by spectrophotometry; format: protein-complex assay, Homo sapiens
# Summary of the method: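 Tubulin assembly assay with tubulin at 10 µM. IC50 for inhibition of polymerization; run in duplicate or triplicate.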
# MCF7 = test: Cytotoxicity against human MCF7 cells assessed as reduction in cell growth incubated for 96 hrs by MTT assay; format: functional, cell-based; settings: MCF7, 96 h
# Summary of the method: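 Growth inhibition of human breast carcinoma cells, reported as IC50; run in duplicate or triplicate.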
# Tubulin (Homo sapiens) = Tubulin (Homo sapiens) (UniProt P68371+Q9H4B7+P0DPH7+P68366+Q13509+Q71U36+P04350+Q3ZCM7+P07437+P68363+Q9BQE3+Q6PEY2+Q13885+Q9BVA1+Q9BUF5); test: Inhibition of [3H]colchicine binding to tubulin (unknown origin) at 5 uM incubated for 10 mins by DEAE-cellulose filter method relative to control; format: protein-complex assay
# KU812 cell line = test: Cytotoxicity against human KU812 cells expressing IM- sensitive wild type Bcr/Abl assessed as reduction in cell viability incubated for 48 hrs by MTT assay; format: functional, cell-based; settings: KU812, 48 h
# [1] = Cytotoxicity against human LAMA84-s cells expressing IM-sensitive wild type Bcr/Abl assessed as reduction in cell viability incubated for 48 hrs by MTT assay; format: functional, cell-based
# [2] = Cytotoxicity against IM resistant human LAMA84-r cells assessed as reduction in cell viability incubated for 48 hrs by MTT assay; format: functional, cell-based
# KBM5 [3] = test: Cytotoxicity against human KBM5 cells expressing IM- sensitive wild type Bcr/Abl assessed as reduction in cell viability incubated for 48 hrs by MTT assay; format: functional, cell-based; settings: KBM5, 48 h
# KBM5 [4] = test: Cytotoxicity against human KBM5 cells expressing IM-resistant Bcr/Abl T315I mutant assessed as reduction in cell viability incubated for 48 hrs by MTT assay; format: functional, cell-based; settings: KBM5, 48 h
# [5] = (§1) Cytotoxicity against human U343MG cells assessed as reduction in cell viability incubated for 72 hrs by MTS assay; format: functional, cell-based; settings: U-343MG
# Summary of the method: (§2)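 Increasing concentrations applied to glioblastoma and neuroblastoma lines to give dose-response viability curves; cytotoxic IC50 from triplicate experiments. Incubation 48 h, except U343MG at 72 h.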
# Homo sapiens = organism: Homo sapiens; test: as §1; format: functional, cell-based; summary of the method: as §2
# U-87 MG = test: Cytotoxicity against human U87MG cells assessed as reduction in cell viability incubated for 48 hrs by MTS assay; format: functional, cell-based, U-87MG ATCC; summary of the method: as §2
# T98G = test: Cytotoxicity against human T98G cells assessed as reduction in cell viability incubated for 48 hrs by MTS assay; format: functional, cell-based; summary of the method: as §2
# [6] = Cytotoxicity against human SK-N-BE cells assessed as reduction in cell viability incubated for 48 hrs by MTT assay; format: functional, cell-based; summary of the method: as §2
# [7] = Cytotoxicity against human SK-N-BE(2)C cells assessed as reduction in cell viability incubated for 48 hrs by MTT assay; format: functional, cell-based; summary of the method: as §2
# HCT-116 = test: Cytotoxicity against human HCT116 cells assessed as reduction in cell viability incubated for 48 hrs by MTT assay; format: functional, cell-based
# HT-29 = test: Cytotoxicity against human HT-29 cells assessed as reduction in cell viability incubated for 48 hrs by MTT assay; format: functional, cell-based
# SW480 = test: Cytotoxicity against human SW480 cells assessed as reduction in cell viability incubated for 48 hrs by MTT assay; format: functional, cell-based
# SW-620 = test: Cytotoxicity against human SW620 cells assessed as reduction in cell viability incubated for 48 hrs by MTT assay; format: functional, cell-based
# T-24 = test: Cytotoxicity against human T24 cells assessed as reduction in cell viability incubated for 48 hrs by MTT assay; format: functional, cell-based; settings: T-24, 48 h
# PBMC = test: Cytotoxicity against human PBMC assessed as cell viability by MTT assay; format: cell-based
# KBM5 [8] = test: Potentiation of NLT-induced apoptotic cell death in human KBM5 cells expressing IM-sensitive wild type Bcr/Abl at 10 nM co-incubated with NLT for 48 hrs by Annexin V-staining based flow cytometry; format: functional
# Summary of the method: (§3)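 KBM5-WT or KBM5-T315I CML cells treated 48 h with 10 nM nilotinib, with or without 10 nM test compound (each agent alone also run). Apoptosis measured by annexin V staining and flow cytometry, read as percentage of apoptotic cells. Triplicate experiments.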
# KBM5 [9] = test: Potentiation of NLT-induced apoptotic cell death in human KBM5 cells expressing IM-resistant Bcr/Abl T315I mutant at 10 nM co-incubated with NLT for 48 hrs by Annexin V-staining based flow cytometry; format: functional; summary of the method: as §3
# KBM5 [10] = test: Induction of apoptotic cell death in human KBM5 cells expressing IM-sensitive wild type Bcr/Abl at 10 nM incubated for 48 hrs by Annexin V-staining based flow cytometry; format: functional
# Summary of the method: (§4)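 KBM5-WT and KBM5-T315I cells exposed 48 h to 10 nM test compound alone or combined with 10 nM nilotinib (nilotinib alone as comparator). Apoptotic cells quantified by annexin V staining and flow cytometry; triplicate.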
# KBM5 [11] = test: Induction of apoptotic cell death in human KBM5 cells expressing IM-resistant Bcr/Abl T315I mutant at 10 nM incubated for 48 hrs by Annexin V-staining based flow cytometry; format: functional; summary of the method: as §4
compound,measurement,setting,value
COc1cc(C(=O)c2cn(-c3ccc(N)cc3)cc2-c2ccc(N)cc2)cc(OC)c1OC,IC50,Tubulin,0.38 µM
same,IC50,MCF7,0.015 µM
same,inhibition,Tubulin (Homo sapiens),87%
same,IC50,KU812 cell line,0.005 µM
same,IC50,[1],0.008 µM
same,IC50,[2],0.01 µM
same,IC50,KBM5 [3],0.01 µM
same,IC50,KBM5 [4],0.012 µM
same,Emax,[5],34%
same,IC50,[5],0.0215 to 0.022 µM
same,inhibition,Homo sapiens,Dose-dependent effect
same,Emax,U-87 MG,31.8%
same,IC50,U-87 MG,0.0476 to 0.048 µM
same,inhibition,U-87 MG; U-87MG ATCC,Dose-dependent effect
same,Emax,T98G,36.2%
same,IC50,T98G,0.024 to 0.0243 µM
same,inhibition,T98G,Dose-dependent effect
same,IC50,[6],0.303 µM
same,IC50,[7],0.147 µM
same,inhibition,HCT-116,Dose-dependent effect
same,IC50,"HCT-116; HCT-116, 48 h",0.041 µM
same,inhibition,HT-29,Dose-dependent effect
same,IC50,"HT-29; HT-29, 48 h",0.034 µM
same,inhibition,SW480,Dose-dependent effect
same,IC50,"SW480; SW480, 48 h",0.153 µM
same,inhibition,SW-620,Dose-dependent effect
same,IC50,"SW-620; SW-620, 48 h",0.061 µM
same,IC50,T-24,0.058 µM
same,Activity,PBMC,Non-Toxic
same,Activity,KBM5 [8],50 - 90%
same,Activity,KBM5 [9],50 - 90%
same,Activity,KBM5 [10],Active
same,Activity,KBM5 [11],Active
